We go through 37 compounds from ChEMBL document CHEMBL1135725, “N-Aryl N'-hydroxyguanidines, a new class of NO-donors after selective oxidation by nitric oxide synthases: structure-activity relationship” (J Med Chem, 2002).

The target of assay [1] is T1, Nitric oxide synthase, inducible (Mus musculus) (UniProt P29477).
T1 sequence (whole entry): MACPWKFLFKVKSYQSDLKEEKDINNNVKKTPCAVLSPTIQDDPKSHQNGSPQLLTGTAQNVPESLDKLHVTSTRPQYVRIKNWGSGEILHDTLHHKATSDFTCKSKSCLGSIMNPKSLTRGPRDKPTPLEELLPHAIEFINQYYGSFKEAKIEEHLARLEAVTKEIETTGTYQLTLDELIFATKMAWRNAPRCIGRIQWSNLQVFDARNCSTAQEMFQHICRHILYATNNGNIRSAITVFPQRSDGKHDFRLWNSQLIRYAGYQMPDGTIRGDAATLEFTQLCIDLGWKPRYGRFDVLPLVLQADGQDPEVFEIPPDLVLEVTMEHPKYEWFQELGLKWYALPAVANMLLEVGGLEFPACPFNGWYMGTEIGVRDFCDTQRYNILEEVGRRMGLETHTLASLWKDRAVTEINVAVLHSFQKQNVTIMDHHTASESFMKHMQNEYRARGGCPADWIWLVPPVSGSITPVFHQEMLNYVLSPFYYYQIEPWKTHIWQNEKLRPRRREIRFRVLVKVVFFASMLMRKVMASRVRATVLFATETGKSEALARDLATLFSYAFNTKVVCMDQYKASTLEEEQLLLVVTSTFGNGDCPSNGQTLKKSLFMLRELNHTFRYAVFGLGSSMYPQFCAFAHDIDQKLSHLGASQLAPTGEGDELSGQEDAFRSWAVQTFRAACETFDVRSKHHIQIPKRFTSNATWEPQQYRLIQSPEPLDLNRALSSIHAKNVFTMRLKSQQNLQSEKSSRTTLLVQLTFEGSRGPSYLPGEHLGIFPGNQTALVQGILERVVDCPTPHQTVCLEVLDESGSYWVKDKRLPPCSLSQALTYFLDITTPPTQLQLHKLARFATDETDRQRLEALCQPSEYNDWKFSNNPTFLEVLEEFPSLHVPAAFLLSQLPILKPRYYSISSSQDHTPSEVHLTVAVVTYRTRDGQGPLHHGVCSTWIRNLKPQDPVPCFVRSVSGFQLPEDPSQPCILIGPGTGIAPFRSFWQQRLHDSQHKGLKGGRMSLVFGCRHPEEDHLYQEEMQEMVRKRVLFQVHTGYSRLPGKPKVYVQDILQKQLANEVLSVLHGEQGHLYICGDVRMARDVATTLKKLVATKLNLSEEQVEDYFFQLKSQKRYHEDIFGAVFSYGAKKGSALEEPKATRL
The experiment in a line: Nitric oxide (NO) formation during oxidation of NADPH and O2, catalyzed by NOS II detected spectrophotometrically using hemoglobin assay. Format: functional. Summed up:
(§1)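 Purified recombinant NOS II (E. coli) at 20-30 nM was run at 37 °C in 50 mM HEPES pH 7.4 with 1 mM NADPH, 100 μM BH4, 5 mM DTT, 100 U/mL SOD, 100 U/mL catalase, 12-15 μM oxyhemoglobin and 500 μM substrate, against a buffer reference. The initial rate was followed at 401 nm (ε 34 mM⁻¹ cm⁻¹), or at 577 nm for strongly absorbing compounds (ε 14.5). Values are means ± SD of three to eight experiments.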

Assay [2] concerns the target Nitric oxide synthase 1 (Rattus norvegicus) (UniProt P29476). As to the kind of experiment: Nitric oxide (NO) formation during oxidation of NADPH and O2, catalyzed by NOS I was detected spectrophotometrically using hemoglobin assay. Format: functional. The procedure, abridged: (§2)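 Hemoglobin assay with purified recombinant NOS I (rat brain, expressed in S. cerevisiae) or NOS III (E. coli), at 37 °C in 50 mM HEPES pH 7.4. The mix held 1 mM NADPH, 100 μM BH4, 5 mM DTT, SOD/catalase, oxyhemoglobin, 1 mM CaCl2, 10 μg/mL CaM and 500 μM substrate. Methemoglobin formation was read at 401 nm. Activity is given as percent of that with 500 μM NOHA, from three to five experiments.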

Assay [3] deals with T2, Nitric oxide synthase 3 (Mus musculus) (UniProt P70313).
T2 sequence (whole entry): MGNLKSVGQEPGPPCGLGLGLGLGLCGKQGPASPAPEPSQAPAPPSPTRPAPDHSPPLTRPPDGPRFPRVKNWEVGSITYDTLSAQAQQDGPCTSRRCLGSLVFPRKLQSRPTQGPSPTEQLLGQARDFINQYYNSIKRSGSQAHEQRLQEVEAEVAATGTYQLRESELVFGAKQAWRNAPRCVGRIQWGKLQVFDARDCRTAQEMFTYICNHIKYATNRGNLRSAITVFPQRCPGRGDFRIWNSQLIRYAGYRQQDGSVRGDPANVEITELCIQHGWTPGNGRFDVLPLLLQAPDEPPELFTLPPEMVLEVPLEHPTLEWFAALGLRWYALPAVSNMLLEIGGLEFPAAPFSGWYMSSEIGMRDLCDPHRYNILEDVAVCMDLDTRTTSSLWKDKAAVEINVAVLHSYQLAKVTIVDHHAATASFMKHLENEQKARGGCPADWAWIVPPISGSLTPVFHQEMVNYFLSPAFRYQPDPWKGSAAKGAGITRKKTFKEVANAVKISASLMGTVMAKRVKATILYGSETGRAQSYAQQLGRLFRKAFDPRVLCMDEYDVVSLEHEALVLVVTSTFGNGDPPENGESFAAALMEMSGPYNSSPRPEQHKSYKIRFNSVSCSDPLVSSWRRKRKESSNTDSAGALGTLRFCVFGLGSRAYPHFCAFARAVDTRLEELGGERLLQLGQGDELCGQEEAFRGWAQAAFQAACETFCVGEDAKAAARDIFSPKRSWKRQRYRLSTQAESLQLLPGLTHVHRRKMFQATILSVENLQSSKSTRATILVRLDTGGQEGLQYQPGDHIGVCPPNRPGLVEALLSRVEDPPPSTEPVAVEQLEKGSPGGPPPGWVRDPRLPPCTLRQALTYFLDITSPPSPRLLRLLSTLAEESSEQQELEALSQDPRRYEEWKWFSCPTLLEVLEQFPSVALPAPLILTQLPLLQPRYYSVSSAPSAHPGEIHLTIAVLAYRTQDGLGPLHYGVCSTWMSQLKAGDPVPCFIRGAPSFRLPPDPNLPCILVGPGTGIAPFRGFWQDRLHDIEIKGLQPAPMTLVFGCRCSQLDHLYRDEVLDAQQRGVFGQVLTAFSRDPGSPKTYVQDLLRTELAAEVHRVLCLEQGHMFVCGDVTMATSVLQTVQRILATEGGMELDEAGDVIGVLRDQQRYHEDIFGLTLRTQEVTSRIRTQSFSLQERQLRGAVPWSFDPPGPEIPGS
The experiment in a line: Nitric oxide (NO) formation during oxidation of NADPH and O2, catalyzed by NOS III was detected spectrophotometrically using hemoglobin assay. Format: functional. Summed up: as §2

Assay [4] concerns the target T1, Nitric oxide synthase, inducible (Mus musculus). As to the kind of experiment: (§3) Kinetic constant for NO formation during transformation of oxyhemoglobin to methemoglobin using NADPH and molecular Oxygen in the presence of (NOS II). Format: functional. The procedure, abridged: (§4)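 Recombinant NOS II (E. coli-expressed, purified) assayed at 37 °C in 50 mM HEPES pH 7.4 with 1 mM NADPH, 100 μM BH4, 5 mM DTT, SOD and catalase (100 U/mL each), and 12-15 μM oxyhemoglobin. Substrate was varied from 5 μM to 2.5 mM. Enzyme level was set to keep oxyhemoglobin conversion below 30%. Kinetic constants come from the initial methemoglobin formation rate at 401 nm; three to four experiments.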

For assay [5] the target is unchanged. As to the kind of experiment: Nitric oxide (NO) formation during oxidation of NADPH and O2, catalyzed by NOS II was detected spectrophotometrically using hemoglobin assay. Format: functional. The procedure, abridged:
as §1

For assay [6] the target is unchanged. The experiment in a line: Nitric oxide (NO) formation during oxidation by NADPH and O2, catalyzed by NOS II was detected spectrophotometrically using hemoglobin assay. Type of assay: functional. The procedure, abridged: as §1
The target is the same in assay [7]. The description is as §3. The procedure, abridged:
as §4

Sequence of Nitric oxide synthase 1 (Rattus norvegicus) (P29476 whole entry): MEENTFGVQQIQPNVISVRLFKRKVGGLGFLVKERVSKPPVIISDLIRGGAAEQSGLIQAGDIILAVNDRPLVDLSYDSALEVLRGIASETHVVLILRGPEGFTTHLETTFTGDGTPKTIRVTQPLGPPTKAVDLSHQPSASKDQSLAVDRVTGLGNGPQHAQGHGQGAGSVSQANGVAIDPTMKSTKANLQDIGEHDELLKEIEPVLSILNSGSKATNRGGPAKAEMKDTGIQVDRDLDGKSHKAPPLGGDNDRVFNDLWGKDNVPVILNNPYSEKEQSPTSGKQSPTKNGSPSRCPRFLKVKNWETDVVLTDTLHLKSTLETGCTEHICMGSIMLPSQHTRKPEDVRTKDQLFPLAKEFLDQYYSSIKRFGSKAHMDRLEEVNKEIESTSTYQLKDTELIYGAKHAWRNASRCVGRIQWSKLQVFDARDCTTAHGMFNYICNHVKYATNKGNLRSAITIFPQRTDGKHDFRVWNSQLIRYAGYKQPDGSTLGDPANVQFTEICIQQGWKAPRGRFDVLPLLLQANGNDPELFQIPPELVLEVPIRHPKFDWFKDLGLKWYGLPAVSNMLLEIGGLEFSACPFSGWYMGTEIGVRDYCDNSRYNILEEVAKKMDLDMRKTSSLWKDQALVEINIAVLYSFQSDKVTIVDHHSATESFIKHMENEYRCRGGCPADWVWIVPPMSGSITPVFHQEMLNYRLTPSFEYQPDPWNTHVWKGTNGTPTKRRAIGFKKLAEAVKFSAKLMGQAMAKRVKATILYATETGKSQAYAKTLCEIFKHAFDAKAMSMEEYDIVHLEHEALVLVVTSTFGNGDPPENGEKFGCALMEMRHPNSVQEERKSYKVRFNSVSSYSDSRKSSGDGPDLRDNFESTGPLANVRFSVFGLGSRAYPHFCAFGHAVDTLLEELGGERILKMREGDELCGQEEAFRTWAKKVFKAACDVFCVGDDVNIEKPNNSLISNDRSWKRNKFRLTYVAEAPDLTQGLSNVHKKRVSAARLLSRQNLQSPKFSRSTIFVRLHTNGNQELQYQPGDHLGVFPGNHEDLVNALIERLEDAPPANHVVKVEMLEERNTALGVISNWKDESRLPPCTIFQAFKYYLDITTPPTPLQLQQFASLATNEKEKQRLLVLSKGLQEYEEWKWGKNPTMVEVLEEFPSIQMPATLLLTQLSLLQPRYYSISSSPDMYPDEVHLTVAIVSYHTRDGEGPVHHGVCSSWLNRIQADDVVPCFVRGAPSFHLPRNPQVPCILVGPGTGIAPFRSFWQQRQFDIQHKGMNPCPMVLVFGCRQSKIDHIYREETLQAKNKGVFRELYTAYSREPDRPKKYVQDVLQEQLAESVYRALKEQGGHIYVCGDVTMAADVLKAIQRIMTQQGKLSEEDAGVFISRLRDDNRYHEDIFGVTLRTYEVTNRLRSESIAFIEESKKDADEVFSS

In assay [1], `ON=C(Nc1ccccc1)Nc1ccccc1` had an NOHA below 0.2%. As for `N=C(NO)Nc1ccccc1`, the NOHA in assay [2] is 1.5%; in assay [3] it was below 0.2%; in assay [1], 20%. In addition, the k cat in assay [4] was found to be 2.17 s⁻¹. The compound `N/C(=N\O)c1ccccc1` returned an NOHA in assay [1] below 0.2%. `N/C(=N\O)NCCc1ccccc1` came in with an NOHA in assay [1] of 6%. Still for that read-out and setting: under `N/C(=N/c1cccc(Cl)c1)NO` stands 5%.

`N/C(=N/c1ccc(O)cc1)NO`: the NOHA in assay [2] was 8.5%; in assay [3], below 0.2%; in assay [1] it was 16.5%. Also, the k cat in assay [4] amounted to 1.83 s⁻¹. On to `N/C(=N/c1ccc2c[nH]nc2c1)NO`, for which the NOHA in assay [1] was 2.5%. Turning to `N/C(=N/c1cccc(CO)c1)NO`, the NOHA in assay [2] was below 0.2%; in assay [3] it was below 0.2%; in assay [1], 6%. As to `O/N=C/c1ccc(Cl)cc1`, the NOHA in assay [1] was below 0.2%. Same read-out and setting: with `N/C(=N/c1ccc(C(F)(F)F)cc1)NO` the figure was 0.5%. Consider `N/C(=N/c1ccc(F)cc1)NO`, for which the figures for the NOHA in assay [2], in assay [3] and in assay [1] were 4.5%, below 0.2% and 41%, respectively. In addition, in assay [4], the k cat is 5.83 s⁻¹. `N/C(=N/c1ccccc1Cl)NO` returned an NOHA in assay [1] of 5%.

Turning to `COc1ccc(/C(C)=N/O)cc1`, the NOHA in assay [1] was below 0.2%. For `Cc1ccc(NC(=N)NO)cc1`, the NOHA in assay [2] is below 0.2%; in assay [3], below 0.2%; in assay [1] it was 17.5%. For the same compound, the k cat in assay [4] amounted to 4.92 s⁻¹. `C/C(=N/c1ccc(Cl)cc1)NO` registered an NOHA in assay [1] below 0.2%. The same measure, in the same setting: under `COc1ccccc1/N=C(/N)NO` stands 5%.

As for `N/C(=N/c1ccc(N)cc1)NO`, the NOHA was 4.5% in assay [2], below 0.2% in assay [3] and 8% in assay [1]. On to `N/C(=N/CCCC(N)C(=O)O)NO` (stereo not given), for which the Activity (nM (nM of NOS)) in assay [2] was 130; in assay [3], 65; in assay [5] it was 425. The k cat in assay [4] was 7.08 s⁻¹.

`N/C(=N/c1ccsc1)NO` gave an NOHA in assay [1] of 9.5%. Also, the k cat in assay [4] is 0.667 s⁻¹. In the case of `COc1ccc(/C=N/O)cc1`, the NOHA in assay [1] was below 0.2%. Still for that read-out and setting: under `N/C(=N/c1ccc(OCC(=O)O)cc1)NO` stands below 0.2%; under `N/C(=N\O)N1CCc2ccccc2C1`, below 0.2%. Regarding `COc1ccc(NC(=N)NO)cc1`, the NOHA is 3.5% in assay [2], below 0.2% in assay [3] and 8% in assay [1]. Moreover, the k cat in assay [4] was determined as 2.42 s⁻¹. Compound `COc1ccc(N/C(C)=N/O)cc1` had an NOHA in assay [1] below 0.2%.

`CC(C(=O)O)c1ccc(NC(=N)NO)cc1` (stereo not given): the NOHA in assay [1] was below 0.2%. As for `N/C(=N/c1ccc(Br)cc1)NO`, in assay [1], the NOHA is 7.5%. Regarding `N/C(=N/c1cccc(N)c1)NO`, the NOHA in assay [2] came to 2.5%; in assay [3], 6.5%; in assay [1], 3.5%. `COc1ccc(C(=N)NO)cc1` registered an NOHA in assay [1] below 0.2%. On the same count and under the same terms, with `N/C(=N/c1ccc(CC(=O)O)cc1)NO` the figure was below 0.2%; with `N/C(=N\O)c1ccc(Cl)cc1`, below 0.2%. In assay [1], `N/C(=N/c1cccc(C(F)(F)F)c1)NO` returned an NOHA of 2.5%. Same read-out and setting: under `N/C(=N/c1ccc([N+](=O)[O-])cc1)NO` stands 2%. On the same count and under the same terms, with `C/C(=N\O)c1ccc(Cl)cc1` the figure was below 0.2%. In assay [1], `N=C(NO)Nc1cccc(CN)c1` returned an NOHA of 1.5%. Still for that read-out and setting: under `N=C(NO)NCc1ccccc1` stands 15%.

On to `CC(C)(C)c1ccc(NC(=N)NO)cc1`, for which the NOHA in assay [6] is below 0.2%. With `N=C(NO)Nc1ccc(Cl)cc1`, the NOHA in assay [2] was below 0.2%; in assay [3], below 0.2%; in assay [1] it was 13%. Also, in assay [7], the k cat turned out to be 1.63 s⁻¹.
